Published values collected from several papers.
Compare with care: the assays were run in different laboratories.
Target: Protein-tyrosine kinase 6 (PTK6, Homo sapiens, UniProt Q13882)

| Structure (SMILES) | test | conditions | measurement | result |
| --- | --- | --- | --- | --- |
| Cn1cc(-c2cccc(N3CCc4c(sc5c4CC(C)(C)C5)C3=O)c2CO)cc(Nc2ccncn2)c1=O | enzyme activity, inhibitor | 1 µM | inhibition | 1% |
| COc1cc(Nc2ncc(F)c(Nc3ccc4c(n3)NC(=O)C(C)(C)O4)n2)cc(OC)c1OC | binding | 10 µM | inhibition | 82% |
| Cc1nn(C)cc1-c1nc2c(N3CCN(Cc4ccc(Cl)cc4)CC3)c(Cl)cnc2[nH]1 | binding, competition with immobilised ligand | 1 µM | remaining binding | 96% |
| C#Cc1n[nH]c2c(-c3cn([C@@H](C)c4ccccc4)c(=O)[nH]c3=O)cc(F)cc12 | enzyme activity, inhibitor | 0.1 µM | inhibition | 9.4% |
| O=c1[nH]c2ccccc2n1C1CCN(Cc2ccc(-c3[nH]c4cc5ncnc5cc4nc3-c3ccccc3)cc2)CC1 | cell-free assay | 0.5 µM | remaining signal | 91.1% |
| C#Cc1n[nH]c2c(-c3cn([C@@H](C)c4ccccn4)c(=O)[nH]c3=O)cc(F)cc12 | enzyme activity, inhibitor | 0.1 µM | inhibition | 5.5% |
| Cn1cc(-c2cc(F)cc(N3CCn4c(cc5c4CCCC5)C3=O)c2CO)cc(Nc2ccc(N3CCN(C4COC4)CC3)cn2)c1=O | enzyme activity, inhibitor | 0.1 µM | inhibition | 10% |
| COc1ncccc1-c1cnn2ccc(N3CCN(C(=O)OC(C)C)CC3)nc12 | binding, competition with immobilised ligand | 1 µM | remaining binding | 61% |
| Cn1cncc1[C@@](O)(COc1ccc(C#N)cc1-c1ccc(OC(F)(F)F)cc1)c1ccc(C#N)cc1 | cell-free assay, competition with immobilised ligand | 1 µM | remaining binding | 100% |
| CC(C)(C)c1cc(C=C(C#N)C#N)cc(Br)c1O | enzyme activity, inhibitor | 0.5 µM | remaining activity | 91.4% |
